Activity calls are given as the source filed them. The calls are words filed in the database; no cut-off is given here.
How the values were obtained:
[1] = test system: Mus musculus; test: Effect of on mean survival time upon oral treatment on HSV-2 induced mortality in mice at 10 mg/kg dose; assay type: functional
Outline: (§1)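 Female Swiss-Webster mice, about 20 g, infected intraperitoneally with 5×10^4 PFU of HSV-2 strain G (about ten LD50). Oral dosing once every 24 h for 4 days, starting 24 h post-infection, with a saline-treated control group. Groups of 19–20 mice. Survivors were scored and compared by Fisher exact test. Mean survival time (days ± SD) was compared by Mann-Whitney U test. NS means p > 0.05.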

[2] = test system: Mus musculus; test: Effect of oral treatment with compound on HSV-2 induced mortality in mice at 20 mg/kg dose; 10/20; assay type: functional; outline: as §1
[3] = test system: Vero; test: In vitro antiviral activity was measured against HSV-1(F) in Vero cells; assay type: functional; conditions: Chlorocebus sabaeus, read-out: ID50 (the source's name)
[4] = test system: Mus musculus; test: Effect of oral treatment with compound on HSV-2 induced mortality in mice at 10 mg/kg dose; 3/20; assay type: functional; outline: as §1
[5] = test system: Mus musculus; test: (§2) Effect of oral treatment with compound on HSV-2 induced mortality in mice at 5 mg/kg dose; NS=Not significant; assay type: functional, organism-based; design: dose 5 mg/kg; outline: as §1
[6] = test system: Mus musculus; test: Effect of oral treatment with compound on HSV-2 induced mortality in mice at 20 mg/kg dose; assay type: functional; outline: as §1
[7] = test system: MRC5; test: In vitro antiviral activity was measured against HCMV(AD-169) in MRC5 cells; assay type: functional; conditions: Homo sapiens, read-out: ID50 (the source's name)
[8] = test system: Mus musculus; test: (§3) Effect of oral treatment with compound on HSV-2 induced mortality in mice at 10 mg/kg dose; NS=Not significant; assay type: functional, organism-based; design: dose 10 mg/kg; outline: as §1
[9] = test system: Vero; test: In vitro anticellular activity was measured against vero cells; assay type: functional; conditions: Chlorocebus sabaeus, read-out: ID50 (the source's name)
Outline: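 Cell proliferation assay in uninfected Vero cells.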

[10] = test system: Vero; test: In vitro antiviral activity was measured against HSV-1 (F delta 305) in Vero cells; assay type: functional; conditions: Chlorocebus sabaeus, read-out: ID50 (the source's name)
[11] = test system: Mus musculus; test: Effect of on mean survival time upon oral treatment on HSV-2 induced mortality in mice at 20 mg/kg dose; assay type: functional; outline: as §1
[12] = test system: Mus musculus; test: Effect of on mean survival time upon oral treatment on HSV-2 induced mortality in mice at 5 mg/kg dose; assay type: functional; outline: as §1
[13] = test system: Mus musculus; test: as §3; assay type: functional, organism-based; design: dose 10 mg/kg; remark: listed apart in the source
Outline: (§4)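 Female Swiss-Webster mice (ca. 20 g) infected intraperitoneally with 5×10^4 PFU HSV-2 strain G (about ten 50% lethal doses). Oral dosing once every 24 h for 4 days, starting 24 h postinfection; saline controls. Survivors/total recorded, survivor increase tested by Fisher exact test; mean survival time (days ± standard deviation) compared by Mann-Whitney U test.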

[14] = test system: Vero; test: In vitro antiviral activity was measured against HSV-1 (MP-PAA/DHPG) in Vero cells; assay type: functional; conditions: Chlorocebus sabaeus, read-out: ID50 (the source's name)
[15] = test system: Mus musculus; test: Effect of oral treatment with compound on HSV-2 induced mortality in mice at 5 mg/kg dose; 8/20; assay type: functional; outline: as §1
[16] = test system: Vero; test: In vitro antiviral activity was measured against HSV-2(G) in Vero cells; assay type: functional; conditions: Chlorocebus sabaeus, read-out: ID50 (the source's name)
[17] = test system: Mus musculus; test: as §2; assay type: functional, organism-based; design: dose 5 mg/kg; outline: as §4; remark: listed apart in the source
[18] = test system: Mus musculus; test: Effect of subcutaneous treatment with compound on HSV-2 induced mortality in mice at 30 mg/kg dose; 2/15; assay type: functional
Outline: (§5)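 Female Swiss-Webster mice, about 20 g, challenged intraperitoneally with 5×10^4 PFU of HSV-2 strain G (about ten LD50). Subcutaneous dosing once daily for 4 days, beginning 24 h after infection, with a saline control group. 15 mice per group. Survivor numbers were compared by Fisher exact test and mean survival time (± SD) by Mann-Whitney U test. NS means p > 0.05.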

[19] = test system: Mus musculus; test: (§6) Effect of subcutaneous treatment with compound on HSV-2 induced mortality in mice at 5 mg/kg dose; NS=Not significant; assay type: functional, organism-based; design: dose 5 mg/kg
Outline: as §4, with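 “Subcutaneous” for “Oral”, “daily” for “every 24 h”, “recorded,” for “recorded, survivor increase tested by”, “test for survival;” for “test;”, “(±” for “(days ±”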

[20] = test system: Mus musculus; test: Effect of subcutaneous treatment with compound on HSV-2 induced mortality in mice at 30 mg/kg dose; NS=Not significant; assay type: functional, organism-based; design: dose 30 mg/kg; outline: as §5
[21] = test system: Mus musculus; test: as §6; assay type: functional, organism-based; design: dose 5 mg/kg; outline: as §5; remark: listed apart in the source
[22] = test system: Mus musculus; test: Effect of subcutaneous treatment with compound on HSV-2 induced mortality in mice at 30 mg/kg dose; assay type: functional; outline: as §5
[23] = test system: Mus musculus; test: Effect of subcutaneous treatment with compound on HSV-2 induced mortality in mice at 15 mg/kg dose; NS=Not significant; assay type: functional, organism-based; design: dose 15 mg/kg; outline: as §5
[24] = test system: Mus musculus; test: Effect of subcutaneous treatment with compound on HSV-2 induced mortality in mice at 5 mg/kg dose; 2/15; assay type: functional; outline: as §5
[25] = test system: Mus musculus; test: Effect of subcutaneous treatment with compound on HSV-2 induced mortality in mice at 15 mg/kg dose; 0/15; assay type: functional; outline: as §5
[26] = test system: Mus musculus; test: Effect of subcutaneous treatment with compound on HSV-2 induced mortality in mice at 15 mg/kg dose; assay type: functional; outline: as §5
[27] = test system: Mus musculus; test: Effect of oral treatment with compound on HSV-2 induced mortality in mice at 5 mg/kg dose; 0/19; assay type: functional; outline: as §1
[28] = test system: Mus musculus; test: Effect of subcutaneous treatment with compound on HSV-2 induced mortality in mice at 5 mg/kg dose; assay type: functional; outline: as §5
[29] = test system: Mus musculus; test: Effect of oral treatment with compound on HSV-2 induced mortality in mice at 10 mg/kg dose; 6/20; assay type: functional; outline: as §1
[30] = test system: Mus musculus; test: Effect of oral treatment with compound on HSV-2 induced mortality in mice at 20 mg/kg dose; 11/20; assay type: functional; outline: as §1
[31] = test system: Mus musculus; test: Effect of subcutaneous treatment with compound on HSV-2 induced mortality in mice at 5 mg/kg dose; 10/15; assay type: functional; outline: as §5
[32] = test system: Mus musculus; test: Effect of oral treatment with compound on HSV-2 induced mortality in mice at 5 mg/kg dose; assay type: functional; outline: as §1
[33] = test system: Mus musculus; test: Effect of subcutaneous treatment with compound on HSV-2 induced mortality in mice at 1.5 mg/kg dose; 8/15; assay type: functional; outline: as §5
[34] = test system: Mus musculus; test: Effect of subcutaneous treatment with compound on HSV-2 induced mortality in mice at 15 mg/kg dose; 15/15; assay type: functional; outline: as §5
[35] = test system: Mus musculus; test: Effect of subcutaneous treatment with compound on HSV-2 induced mortality in mice at 1.5 mg/kg dose; assay type: functional; outline: as §5
[36] = test system: Mus musculus; test: Effect of oral treatment with compound on HSV-2 induced mortality in mice at 10 mg/kg dose; assay type: functional; outline: as §1

Nc1nc2c(ncn2COC2COP(=O)(O)OC2)c(=O)[nH]1 (configuration not stated)
MST [1]: 10.6 days | Survivors [2]: 10 | IC50 [3]: 2 µM | Survivors [4]: 3 | Survivor increase [5]: inactive | Survivor increase [6]: 0.01 | p-value for mean survival time increase [6]: <0.01 | IC50 [7]: 6 µM | Survivor increase [8]: inactive | IC50 [9]: 40 µM | IC50 [10]: 0.5 µM | MST [11]: 11.6 days | MST [12]: 10.4 days | MST increase [13]: inactive | IC50 [14]: 7 µM | Survivors [15]: 8 | IC50 [16]: 6 µM | MST increase [17]: inactive

Nc1nc(N)c2ncn(COC3COP(=O)(O)OC3)c2n1 (configuration not stated)
IC50 [3]: 125 µM | Survivors [18]: 2 | MST increase [19]: inactive | Survivor increase [20]: inactive | IC50 [10]: 80 µM | Survivor increase [21]: inactive | MST increase [22]: 0.01 | Survivor increase [23]: inactive | Survivors [24]: 2 | IC50 [16]: > 100 µM | Survivors [25]: 0 | MST increase [26]: 0.025

Nc1nc2c(ncn2COC(CO)CO)c(=O)[nH]1 [GANCICLOVIR]
Survivors [27]: 0 | MST [1]: 10.9 days | IC50 [3]: 0.2 µM | MST increase [28]: <0.001 | Survivor increase [28]: <0.001 | Survivors [29]: 6 | Survivors [30]: 11 | Survivor increase [5]: inactive | Survivors [31]: 10 | MST increase [32]: <0.01 | Survivor increase [6]: 0.005 | p-value for mean survival time increase [6]: <0.01 | Survivors [33]: 8 | IC50 [7]: 5 µM | Survivor increase [8]: inactive | IC50 [9]: 450 µM | IC50 [10]: 10 µM | MST [11]: 11.9 days | MST ([12]; 5 mg/kg): 11.3 days | Survivors [34]: 15 | IC50 [14]: 125 µM | MST increase [35]: <0.001 | Survivor increase [35]: 0.01 | IC50 [16]: 1.6 µM | MST increase [36]: <0.025 | MST increase [26]: <0.001 | Survivor increase [26]: <0.001
